Data set [1] in a line: Antiviral activity against Hepatitis B virus subtype adw2 infected in human HuH7 cells assessed as inhibition of viral DNA replication by RT-PCR method. The format is functional, cell-based. The conditions noted are these: Huh-7.
Data set [2] relates to Hepatitis B virus subtype adw2. In words: Antiviral activity against Hepatitis B virus subtype adw2 infected in human HuH7 cells assessed as inhibition of viral DNA replication after 3 days by RT-PCR method. The format is functional, cell-based. A digest of the protocol: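 HBV-expressing Huh7 cells were dosed at 2.5, 5 or 10 μg/mL for 3 days. Viral DNA was isolated from virion particles in the conditioned medium and quantified by real-time PCR. Mean ± SD, n = 3, compared with untreated cells.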

Data set [3] is described as follows: Antiviral activity against Hepatitis B virus subtype adw2 infected in human HuH7 cells assessed as reduction in HBx level at 5 ug/ml after 2 days by immunoblot method relative to control. Type of data set: functional. A digest of the protocol: (§1)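 Huh7 cells were transfected with pHBV1.2 (1.2-fold HBV adw2 genome) for 2 days, then exposed to 2.5, 5 or 10 μg/mL for another 2 days. Whole-cell protein was extracted with protease inhibitors. SHBs, HBcAg and HBx were detected by immunoblot, with α-tubulin for comparison.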
(In general: In western blotting, separated proteins are transferred to a membrane and probed.)

Data set [4] in a line: Antiviral activity against Hepatitis B virus subtype adw2 infected in human HuH7 cells assessed as reduction in HBx level at 10 ug/ml after 2 days by immunoblot method relative to control. The format is functional. A digest of the protocol: as §1
A short description of data set [5]: Effect on AP-2 (unknown origin) promoter activity expressed in human HuH7 cells cotransfected with pHBV1.2 at 10 ug/ml after 24 hrs by luciferase reporter gene assay. The format is cell-based. A digest of the protocol: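 Huh7 seeded in 24-well plates for 24 h. They were cotransfected with pHBV1.2 plus a luciferase reporter carrying the AP-2 (pAP2-Luc) or ISRE (pISRE-Luc) element, at 1 μg/well, and pRLSV40, in serum-free DMEM for 24 h. After a PBS wash, cells were placed in DMEM with 2% FBS and treated with 10 μg/mL. Luciferase was read from lysates; mean ± SD, n = 3.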
In general terms: A reporter such as luciferase makes a cellular process visible.

Data set [6] deals with Huh-7. Description: Effect on NF-kB p50 protein expression in human HuH7 cells transfected with pHBV1.2 at 2.5 ug/ml after 2 days by immunoblot method relative to control. The format is functional. A digest of the protocol: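 HBV adw2 genome plasmid pHBV1.2 transfected into Huh7 for 2 days, then 2.5, 5 or 10 μg/mL for another 2 days. Whole-cell protein extracted with protease inhibitors, then SDS-PAGE immunoblot for NF-κB and MAPK pathway proteins. Blots are representative of three sets of experiments.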

For data set [7], the system named is Huh-7. In words: Decrease in NF-kB p50 protein expression in human HuH7 cells transfected with pHBV1.2 at 5 ug/ml after 2 days by immunoblot method relative to control. The format is functional. A digest of the protocol: (§2)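 Huh7 cells were transfected with pHBV1.2 for 2 days, then treated at 2.5, 5 or 10 μg/mL for another 2 days. Whole-cell protein was extracted with protease inhibitors. NF-κB p65/p50, phospho-p65, IKKα/β and IκBα/phospho-IκBα were detected by immunoblot. Blots are representative of three experiments.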

Data set [8] concerns Huh-7. In words: Decrease in IKKbeta protein expression in human HuH7 cells transfected with pHBV1.2 at 10 ug/ml after 2 days by immunoblot method relative to control. The format is functional. A digest of the protocol:
as §2

For data set [9], the target named is Transcription factor p65 (Homo sapiens) (UniProt Q04206). Description: Decrease in NF-kB p65 phosphorylation in human HuH7 cells transfected with pHBV1.2 at 2.5 ug/ml after 2 days by immunoblot method relative to control. The format is cell-based. A digest of the protocol:
as §2

The target in data set [10] is T1, NF-kappa-B inhibitor alpha (Homo sapiens) (UniProt P25963).
T1 sequence (whole entry): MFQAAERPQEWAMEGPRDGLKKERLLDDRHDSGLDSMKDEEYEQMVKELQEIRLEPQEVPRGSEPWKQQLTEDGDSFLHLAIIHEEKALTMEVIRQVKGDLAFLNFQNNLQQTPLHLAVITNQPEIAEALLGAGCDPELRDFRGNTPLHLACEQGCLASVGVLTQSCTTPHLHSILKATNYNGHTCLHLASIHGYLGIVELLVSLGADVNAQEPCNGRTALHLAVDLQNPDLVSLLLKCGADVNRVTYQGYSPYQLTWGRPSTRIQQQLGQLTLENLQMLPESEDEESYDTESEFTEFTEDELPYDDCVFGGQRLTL
Description: Decrease in IKBalpha phosphorylation in human HuH7 cells transfected with pHBV1.2 at 2.5 ug/ml after 2 days by immunoblot method relative to control. Type of data set: cell-based. A digest of the protocol: as §2

The test system of data set [11] is Huh-7. In words: Decrease in IKBalpha protein expression in human HuH7 cells transfected with pHBV1.2 at 2.5 ug/ml after 2 days by immunoblot method relative to control. Type of data set: functional. A digest of the protocol:
as §2

Data set [12] concerns Huh-7. Description: Decrease in IKBalpha protein expression in human HuH7 cells transfected with pHBV1.2 at 10 ug/ml after 2 days by immunoblot method relative to control. The format is functional. A digest of the protocol:
as §2

Data set [13] deals with Hepatitis B virus subtype adw2. In words: Antiviral activity against Hepatitis B virus subtype adw2 infected in human HuH7 cells cotransfected with pCMV-p65 assessed as inhibition of viral DNA replication at 10 ug/ml after 2 days by RT-PCR method. Type of data set: functional, cell-based. A digest of the protocol:
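Huh7 cells were cotransfected with pHBV1.2 and, where stated, 0.5 or 2.5 μg pCMV-p65 (or empty vector) for 2 days, then treated at 10 μg/mL for 2 days. In separate wells, HBV-expressing cells received 10 μg/mL with or without anisomycin (10 μM) for 2 days. Secreted viral particles were kit-isolated and HBV DNA was measured by real-time PCR, n = 3.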

Data set [14] in a line: Cytotoxicity against human HepG2.2.15 cells assessed as reduction in cell viability after 3 days by MTS assay. The conditions noted are these: read-out: TC50.
Data set [15] concerns the target Mitogen-activated protein kinase; ERK1/ERK2 (Homo sapiens) (UniProt P27361+P28482). Description: Decrease in ERK1/2 phosphorylation in human HuH7 cells transfected with pHBV1.2 at 2.5 to 10 ug/ml after 2 days by immunoblot method.
Data set [16] can be described thus: Selectivity index, ratio of TC50 for human HepG2.2.15 cells to IC50 for Hepatitis B virus subtype adw2 infected in human HuH7 cells assessed as inhibition of HBsAg secretion.
Data set [17] is described as follows: Selectivity index, ratio of TC50 for human HepG2.2.15 cells to IC50 for Hepatitis B virus subtype adw2 infected in human HepG2.2.15 cells assessed as inhibition of HBeAg secretion.

Calls of active or inactive are those of the source. No cut-off for these calls is given here.

A word on the IC50: it is the point on the concentration scale where inhibition reaches its midpoint.

Chain of Mitogen-activated protein kinase; ERK1/ERK2 (Homo sapiens) (P27361 whole entry, looked up): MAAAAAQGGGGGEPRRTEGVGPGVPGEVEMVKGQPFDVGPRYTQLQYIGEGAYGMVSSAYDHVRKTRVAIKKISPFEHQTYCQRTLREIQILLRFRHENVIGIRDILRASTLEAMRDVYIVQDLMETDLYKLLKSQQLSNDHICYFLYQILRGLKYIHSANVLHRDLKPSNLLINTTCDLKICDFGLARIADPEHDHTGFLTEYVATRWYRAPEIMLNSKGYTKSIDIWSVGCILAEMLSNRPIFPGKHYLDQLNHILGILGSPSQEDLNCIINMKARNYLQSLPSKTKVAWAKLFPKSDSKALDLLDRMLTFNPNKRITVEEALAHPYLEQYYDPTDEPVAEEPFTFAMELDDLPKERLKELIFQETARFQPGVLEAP
Chain of Mitogen-activated protein kinase; ERK1/ERK2 (Homo sapiens) (P28482 whole entry, looked up): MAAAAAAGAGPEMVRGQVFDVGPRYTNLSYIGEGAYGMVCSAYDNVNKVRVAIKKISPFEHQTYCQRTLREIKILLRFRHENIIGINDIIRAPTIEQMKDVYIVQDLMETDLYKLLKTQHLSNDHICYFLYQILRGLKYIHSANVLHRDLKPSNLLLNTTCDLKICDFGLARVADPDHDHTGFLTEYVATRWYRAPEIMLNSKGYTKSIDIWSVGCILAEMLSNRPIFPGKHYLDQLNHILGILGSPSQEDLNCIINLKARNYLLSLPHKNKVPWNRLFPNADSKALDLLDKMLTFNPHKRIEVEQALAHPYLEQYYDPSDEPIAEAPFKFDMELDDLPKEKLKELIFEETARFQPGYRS
Chain of Transcription factor p65 (Homo sapiens) (Q04206 whole entry): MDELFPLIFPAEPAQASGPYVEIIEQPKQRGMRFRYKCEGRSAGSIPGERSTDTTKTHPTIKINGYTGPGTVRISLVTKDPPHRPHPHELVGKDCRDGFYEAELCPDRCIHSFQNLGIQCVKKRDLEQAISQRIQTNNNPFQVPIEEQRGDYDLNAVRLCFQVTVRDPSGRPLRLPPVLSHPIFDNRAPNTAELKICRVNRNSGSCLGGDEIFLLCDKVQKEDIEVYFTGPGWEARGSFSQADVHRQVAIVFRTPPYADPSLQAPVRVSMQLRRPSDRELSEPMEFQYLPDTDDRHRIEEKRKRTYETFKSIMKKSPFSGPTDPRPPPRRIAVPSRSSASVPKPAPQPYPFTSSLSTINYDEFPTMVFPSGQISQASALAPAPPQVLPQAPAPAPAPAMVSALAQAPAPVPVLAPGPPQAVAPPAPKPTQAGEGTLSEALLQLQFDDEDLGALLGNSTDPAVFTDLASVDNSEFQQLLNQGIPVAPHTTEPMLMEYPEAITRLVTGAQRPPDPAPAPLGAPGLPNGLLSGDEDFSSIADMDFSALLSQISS

In the case of `C=C1C[C@@]23CC[C@H]4[C@@](C)(CCC[C@@]4(C)NC(=O)NCCCC)[C@@H]2CC[C@]1(O)C3`, in data set [1], the IC50 is 16.9 µM. Besides, the inhibition result in data set [2] is “Dose-dependent effect”. In addition, the “fold change (FC)” value in data set [3] was 0.87; in data set [4], 0.15; in the data set with Huh-7 [6] it was 1.01; in the data set on Huh-7 [7] it was 0.97; with Huh-7 [8] it was 0.33; in data set [9], 0.95. The fold change (FC) in data set [10] was determined as 0.97; in the data set with Huh-7 [11], 0.97; with Huh-7 [12], 0.25. The outcome in [5] was inactive. The inhibition entry in data set [13] was “inactive”. For the same compound, in [14], the CC50 at 72 h worked out at 972 µM. Also, the result in data set [15] was Active. For the same compound, the selectivity ratio in data set [16] was determined as 41.4; in [17], 47.7.

Values taken from ChEMBL document CHEMBL3997773, “Synthesis of C-4-Substituted Steviol Derivatives and Their Inhibitory Effects against Hepatitis B Virus” (J Nat Prod, 2016).
